Screening results: PubChem, several laboratories
Only some compounds are listed: those with a hit (about 5.8% of all), similar ones and a draw of the others.
RBBP9 inhibitor: inhibitors of human serine hydrolase RBBP9; O75884; recombinant RBBP9, FP-Rh probe fluorescence polarization; inhibition, % at 7.94 µM; 220,000 tested, 0.2% active; AID 1515;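 active = inhibition above the campaign mean of all tested compounds plus 3 SD, cut at about 14% in these data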;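 also: plate controls were DMSO wells with RBBP9 for no effect and wells lacking RBBP9 protein for full effect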
Target sequence (O75884 whole entry, looked up): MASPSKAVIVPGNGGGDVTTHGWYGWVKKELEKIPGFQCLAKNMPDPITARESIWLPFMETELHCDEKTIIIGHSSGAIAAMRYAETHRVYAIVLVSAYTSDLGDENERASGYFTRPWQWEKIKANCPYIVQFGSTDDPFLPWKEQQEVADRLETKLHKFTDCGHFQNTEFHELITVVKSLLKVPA
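Measured by – fluorescence polarization · Test system – RBBP9 protein · Input – 2.5 µM RBBP9 dispensing solution, before mixing · Measure – percent inhibition from mP, scaled between DMSO and no-protein wells · Benchmarks – DMSO-treated enzyme wells and wells lacking RBBP9 · Times – preincubation 30 min plus labeling 45 min at 25 °C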
WT yeast gro inh: growth inhibition of WT yeast, mitochondrial fusion screen; mitochondrial fusion phenotypic screen, WT strain; inhibition, % at 10 µM; 190,000 tested, 2.1% active; in the data active = inhibition above about 58%; tested in S. cerevisiae
14-3-3 Bad PPI: disrupts binding of bovine 14-3-3 zeta to phospho-Bad peptide; P63103; TR-FRET 14-3-3zeta/Dy647-pBad peptide displacement, 1 h; inhibition, % at 21.7 µM; 220,000 tested, 0.71% active; AID 781;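 active = inhibition above about 70%, limit read from the data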;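 also: 0% = full 14-3-3 plus peptide FRET controls and 100% = background without 14-3-3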
Cl transport mod: modulators of human KCC2 chloride dependent transport. Q9H2X9. KCC2 cells, thallium flux FluoZin-2 fluorescence. B-score of Tl+ flux slope (higher = more flux/activation; lower = inhibition) at 10 µM. 190,000 tested, 2.2% active;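 active = thallium flux slope and its plate-corrected score both differing from the plate sample mean at a set confidence after two filtering rounds, in either direction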;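 also: slope of fluorescence scaled to starting intensity during 10 to 20 s after thallium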
ROMK mod: human ROMK K+ channel modulation, primary screen | Tet-inducible ROMK, thallium flux fluorescence; actives lie on both sides | B-score at 10 µM | 130,000 tested, 2% active | AID 1918;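 active = signal ratio slope over the read window, or its plate-corrected B-score, at least 3 SD from the plate mean, either direction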;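 also: B-score of the F/F0 ratio slope over 7 to 12 s after thallium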
p47phox inh: inhibitors of human p47phox binding; 220,000 tested, 0.53% active; p47phox/p22phox peptide binding, fluorescence polarization, 2 h; inhibition, % at 24.7 µM;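 active = inhibition above about 30%, limit read from the data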;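 also: 0% = p47phox with labelled peptide and 100% = labelled peptide alone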
Target sequence (P14598 whole entry, looked up): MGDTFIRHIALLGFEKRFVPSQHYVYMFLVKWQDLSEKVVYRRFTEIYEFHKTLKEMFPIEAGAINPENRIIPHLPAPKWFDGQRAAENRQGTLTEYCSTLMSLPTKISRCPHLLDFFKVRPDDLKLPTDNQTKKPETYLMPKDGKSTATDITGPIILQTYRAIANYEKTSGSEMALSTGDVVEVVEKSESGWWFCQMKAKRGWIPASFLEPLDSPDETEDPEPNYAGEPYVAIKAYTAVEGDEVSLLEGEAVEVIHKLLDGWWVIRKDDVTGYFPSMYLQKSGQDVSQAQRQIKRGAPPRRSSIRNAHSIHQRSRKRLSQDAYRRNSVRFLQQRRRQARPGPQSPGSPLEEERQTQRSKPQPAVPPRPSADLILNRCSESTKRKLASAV
Active calls of the source: *; . = not tested or not shown; ! = repeats disagree; [ ] = remark or other dose.

SMILES	RBBP9 inhibitor	WT yeast gro inh	14-3-3 Bad PPI	Cl transport mod	ROMK mod	p47phox inh
CC1CCN(c2cc(N3CCN(C(=O)c4ccc(F)c(F)c4)CC3)c([N+](=O)[O-])cc2F)CC1	-7.2	24.3	-4.5	0.205	-0.801	-10.0
Cc1nc2ccc(NC(=O)c3nn(CC(C)C)c(=O)c4ccccc34)cc2s1	-9.4	63.9*	-1.3	-2.69	-0.707	-23.3
O=C(/C(=C/O)N=Nc1ccccc1Cl)c1ccccc1	-9.8	-5.5	-7.5	0.207	1.59	-7.5
N#Cc1c(/N=C/c2cc3ccccc3s2)sc2c1CCC2	-12.2	5.5	-4.3	-1.32	1.11	-14.6
Cc1ccc(S(=O)(=O)NCCC(=O)OCC(=O)Nc2ccccc2Cl)cc1	-4.8	31.8	-9.1	0.033	-0.16	33.0*
O=C(N=Nc1c(O)n(Cc2ccccc2)c2ccccc12)c1cc2ccccc2cc1O	-3.6	69.8*	46.9	0.172	.	40.3*
CCc1ccc(CN2CCCC(CCC(=O)N3CCN(c4ccccn4)CC3)C2)o1 (stereo unspecified)	4.2	.	-0.4	-0.0823	.	-15.0
O=C(Nc1ccc(N2CCCCC2)cc1)c1ccc2ccccc2n1	-7.4	9.7	-7.7	0.794	0.348	-9.2
Clc1ccccc1Cn1c(/C=C/c2ccco2)nc2ccccc21	-4.7	78.1*	8.0	-0.297	-0.479	-74.9
COc1cc(OC)c(NC(=O)c2ccc3c(SCC(=O)O)c4c(nc3c2)CCCC4)cc1Cl	-4.8	-11.3	-19.1	-0.379	0.0723	-10.6
COc1cc(/C=C2\SC(=O)N(c3cccc(Cl)c3)C2=O)cc([N+](=O)[O-])c1O	-0.8	56.4	92.0*	-0.35	2.07	-8.5
Cn1c(N)c(C(=O)COC(=O)COc2ccccc2C#N)c(=O)n(C)c1=O	2.3	-6.6	-4.3	-1.5	0.892	-2.1
CC1CC(C)(C)N2C(=O)C3(Nc4ccccc4S3)c3cccc1c32 (stereo unspecified)	-1.2	66.8*	2.0	.	0.977	-12.3
CC(=O)Nc1ccc(NC(=O)CSc2ccc([N+](=O)[O-])cn2)cc1	3.7	.	6.5	-0.704	.	-5.1
Cc1ccc(S(=O)(=O)N2CCN(c3ccnc4cc(Cl)ccc34)CC2)cc1C	-13.6	69.1*	-3.3	0.333	0.351	-15.2
COC(=O)C1=C(C)N(CCc2ccc(OC)cc2)C(=O)C1	-2.2	13.2	-4.4	.	0.0888	91.8*
CCNc1cc2n(c(=O)n1)CCc1cc(OC)c(OC)cc1-2	1.7	2.3	10.5	-0.0108	-0.948	-8.3
COc1ccccc1NC(=O)CSc1nnc(CNC(=O)c2ccco2)o1	-2.7	5.9	-5.0	.	0.993	-11.9
CCOC(=O)c1cc(-c2ccc3c(c2)OCO3)nc2onc(C)c12	-7.4	78.2*	-0.2	-1.54	.	3.9
COc1ccc(N2CCN(C(=S)NC(C)c3ccccc3)CC2)cc1 (stereo unspecified)	1.5	10.7	-14.4	0.0244	0.554	-9.6
NC1=NC[C@H](Cc2ccc(O)cc2)N1CCc1cccc2ccccc12	.	.	3.6	-0.0879	.	62.6*
Cc1cc(C)nc(Nc2n[nH]c(-c3ccc(N)cc3)n2)n1	-5.0	59.6*	-5.6	0.421	1.51	-14.4
CCOC(=O)C1=C(O)C(=O)N(C2CCCCC2)C1	2.1	.	1.6	-0.00174	-0.42	2.9
S=C(NCc1ccccc1)NC1CCCc2ccccc21 (stereo unspecified)	-3.9	71.6*	-7.5	-0.668	.	-7.2
CCC/C(O)=C1\C(=O)CC(c2ccccc2)CC1=NC(C)C(=O)O (stereo unspecified)	3.8	0.4	-24.8	0.696	.	1.2
SMILES	RBBP9 inhibitor	WT yeast gro inh	14-3-3 Bad PPI	Cl transport mod	ROMK mod	p47phox inh
CN(C)c1cc(N/N=C\c2ccccc2)nc(N(C)C)n1	-6.1	58.7*	1.0	0.545	-2.13	-49.3
Cc1ccc(-c2nc3cccnc3s2)cc1NC(=O)C1c2ccccc2Oc2ccccc21	-8.8	-14.0	78.1*	0.678	0.942	33.3*
Clc1ccc(-c2n[nH]c3c2CCCC3)cc1	-9.7	62.1*	-3.8	0.115	0.818	-1.4
CC(c1ccccc1F)n1cc(C(=O)NCCCc2nc3ccccc3[nH]2)nn1 (stereo unspecified)	4.9	-8.0	-14.8	0.0175	-0.09	-3.6
CCOc1cc(C2Nc3ccccc3C(=O)N2c2ccccc2OC)ccc1O (stereo unspecified)	5.6	73.5*	.	-0.211	0.304	0.3
COc1ccccc1/C=C/CN1CCCC(CO)(Cc2cccc(Cl)c2)C1 (stereo unspecified)	-0.8	65.0*	-6.4	0.00469	-2.04	-9.8
COCc1[nH][nH]c(=O)c1/C=N/N1CCOCC1	-0.3	-8.8	-0.4	-0.609	-0.0755	17.4
COC(=O)c1ccc2c(=O)n(C3CCCCC3)c(SCC#N)nc2c1	2.2	1.6	73.5*	0.542	.	-3.9
Cc1nnc(SCCOc2ccccc2)s1	-6.3	0.9	-6.7	0.566	-0.778	-1.4
Brc1ccc(CNc2cc3c(cc2Br)OCCO3)cc1	-3.9	53.9	1.1	1.08	0.00694	-6.3
CCOC(=O)C1CCN(S(=O)(=O)c2c(C)n[nH]c2C)CC1	-7.8	66.9*	-6.3	.	.	-5.7
CCOCCCNC(=O)/C=C1\Sc2ccccc2N(Cc2ccccc2F)C1=O	-9.2	14.8	-9.8	0.0751	-1.1	-5.8
CN1C(=O)c2ccccc2Sc2ccc(NC(=O)N3CCCC3)cc21	-0.6	78.7*	-1.3	-1.82	.	-3.3
CCCC[n+]1ccn(-c2nc3ccccc3nc2[N-]S(=O)(=O)c2cccs2)c1	-3.8	.	5.4	.	.	-9.8
Cc1ccc(NC(=S)NCCc2ccccc2)c(C)c1	-11.2	70.0*	-3.1	-1.69	.	-7.1
O=c1[nH]n2c(=O)c3c([nH]c2c1N=Nc1cccc(C(F)(F)F)c1)CCCC3	11.8	5.6	2.1	-2.08	0.742	-20.4
CCOC(=O)c1cnn(-c2ccccc2)c1-n1cccc1C(=O)C(=O)N(CC)CC	3.6	1.4	-11.6	0.221	0.301	-3.4
Brc1ccc2ncc(Br)cc2c1	-2.7	-3.4	-12.9	-1.2	.	-6.3
COC(=O)c1ccc(NC(=S)NC(=O)c2c(Cl)cnn2C)cc1	9.0	14.7	-11.5	36.3*	.	3.3
Cc1ccc(NC(=O)Cn2c(O)c(N=NC(=O)c3cc4ccccc4cc3O)c3ccccc32)cc1	-1.9	3.3	82.2*[fluorescence artefact?]	1.59	.	57.6*
O=C(CSc1nnnn1-c1ccccc1)NCc1cccs1	-5.8	73.8*	15.3	-1.61	.	0.9
